From PubChem BioAssay
Hits are enriched below; roughly 2.2% of the tested compounds scored in any of these assays.
DNMT1 inh: inhibitors of human DNMT1; P26358; DNMT1 molecular beacon, Hinp1I cleavage, fluorescence; inhibition (reported as % activation of signal), % at 10 µM; hit rate 0.83% among 360,000; AID 588458; in the data active = inhibition above about 50%
Scp1 inh: blocks human Scp-1 phosphatase activity. Q9GZU7. Recombinant Scp1, phosphopeptide, malachite green phosphate absorbance. hit rate 0.88% among 340,000. inhibition, % at 20 µM. AID 493091;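 active = inhibition above about 50% at 20 µM, limit read from the data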
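System: truncated SCP-1 phosphatase (76-261aa); medium: Tris acetate buffer pH 5.5 with MgCl2 and Tween-20; incubation: 45 min room-temperature reaction, 5 min colour, 30 min stabiliser; compound: single 20 µM dose, 1% DMSO; reagent: Phosphorylated 17-residue peptide substrate; read-out: % inhibition at 20 µM; technique: colorimetric free-phosphate detection, absorbance 630 nm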
GRK2 aptamer HTS: inhibitors of human GRK2 displacing RNA aptamer | bead flow cytometry, FAM-aptamer displacement from GRK2 | hit rate 0.59% among 330,000 | inhibition of aptamer binding, % at 10 µM | P25098;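 active = inhibition of aptamer binding above 40%, roughly 3 SD of noise, on plates passing a quality check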;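 also: median bead fluorescence of bound FAM aptamer so fluorescent compounds give negative values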
LMPTP inh: LMPTP (human) inhibition. P24666. recombinant LMPTP-A, OMFP fluorogenic substrate, fluorescence intensity. inhibition, % at 20 µM. hit rate 0.22% among 360,000;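 active = compounds that cut the enzyme signal by at least half of the control window in the single-dose screen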
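Test system – LMPTP-A phosphatase enzyme · Quantity – 0.625 nM LMPTP-A final · Reagent – OMFP substrate, 400 µM final · Dosing – one test concentration per compound, 20 µM, with 3% DMSO overall · Timing – 50 min enzyme reaction at room temperature, protected from light · Detection – fluorescence intensity · Controls – substrate-only low control, DMSO enzyme-plus-substrate high control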
STEP block: blocks human striatal-enriched tyrosine phosphatase; P54829; recombinant STEP, OMFP fluorogenic substrate, fluorescence; inhibition, % at 20 µM; hit rate 0.25% among 360,000;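 active = inhibition at 20 µM, scaled per plate between control wells, above about 37%, limit read from the data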
Target sequence (P54829 whole entry, looked up): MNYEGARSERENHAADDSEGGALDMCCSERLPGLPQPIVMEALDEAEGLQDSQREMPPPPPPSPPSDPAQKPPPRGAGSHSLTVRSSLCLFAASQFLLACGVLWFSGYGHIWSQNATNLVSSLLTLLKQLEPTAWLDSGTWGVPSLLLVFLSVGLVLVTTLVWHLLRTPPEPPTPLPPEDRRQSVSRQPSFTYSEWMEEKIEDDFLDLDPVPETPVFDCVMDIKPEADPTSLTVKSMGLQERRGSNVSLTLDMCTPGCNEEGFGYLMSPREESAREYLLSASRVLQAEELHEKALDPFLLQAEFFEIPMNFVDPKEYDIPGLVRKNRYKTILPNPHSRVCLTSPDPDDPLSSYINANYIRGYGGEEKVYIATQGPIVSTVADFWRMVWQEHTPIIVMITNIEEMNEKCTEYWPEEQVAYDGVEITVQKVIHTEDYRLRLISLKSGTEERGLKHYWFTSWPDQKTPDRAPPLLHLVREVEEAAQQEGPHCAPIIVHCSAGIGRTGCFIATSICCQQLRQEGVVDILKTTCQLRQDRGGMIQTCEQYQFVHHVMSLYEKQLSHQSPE
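Measure: Control-normalized % inhibition with plate pattern correction | Test system: STEP phosphatase, cell-free reaction | Medium: pH 6.0 Bis-Tris with DTT and Tween 20 | Technique: Fluorescence, 480/540 nm | Times: Reaction 20 min, ambient temperature | Doses: Single compound dose of 20 µM, 1% DMSO final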
SUMO1-SIM PPI: modulators of human SUMO1-mediated protein-protein interactions; AID 602429; inhibition, % at 20 µM; SUMO1 binding to a labelled peptide, TR-FRET, 1 h; P63165; hit rate 0.33% among 360,000; in the data active = inhibition above about 37%
Target sequence (P63165 whole entry, looked up): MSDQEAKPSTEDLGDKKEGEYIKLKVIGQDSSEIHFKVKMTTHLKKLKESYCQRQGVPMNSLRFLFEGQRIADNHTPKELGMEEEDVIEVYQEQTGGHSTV
Scp-1 conf: confirmation of human Scp-1 phosphatase inhibitors | AID 540281 | shares compounds with Scp1 inh | inhibition, % at 20 µM | hit rate 61% among 2,500 | recombinant SCP-1 catalytic domain, phosphate release, malachite green absorbance
MG interference: colorimetric interference in Scp-1 counter-screen; Colorimetric interference counterscreen, malachite green absorbance 630 nm; apparent inhibition (interference), % at 20 µM; shares compounds with Scp1 inh; AID 540313; 2,500 tested, under 10 active;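 also: compounds added after enzyme reaction finished so only phosphate colour detection is probed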
Scp1 DSF: binds human Scp-1, shifting its melting temperature. shares compounds with Scp1 inh. Recombinant SCP1, Sypro Orange thermal shift Tm. thermal shift relative to vanadate control, % at 40 µM. hit rate 25% among 1,500. AID 540329;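 active = substances whose mean melting-temperature shift, as a percentage of the reference inhibitor's shift, reaches about 5.3%, limit read from the data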
Each line names hits and unclear results; the compound was inactive in the other large screens (follow-up assays come after a bar, where shown).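 The calls were made as follows, unless noted: active = inhibition of at least 30% at 20 µM; inactive = the rest.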

O=C(Nc1cccc2ncccc12)c1ccccc1Cl	Scp1 inh 98.2 | Scp-1 conf inactive | MG interference inactive
COc1ccccc1N(C)S(=O)(=O)c1ccc(Cl)c(C(=O)Nc2ccccc2N2CCOCC2)c1	none (no result: GRK2 aptamer HTS)
CC1CCN(C(=O)COC(=O)/C=C/c2ccco2)CC1	Scp1 inh 65.0, GRK2 aptamer HTS 51.0 | Scp-1 conf inactive | MG interference inactive
CCOC(=O)[C@]12CCCC=C1N(Cc1ccco1)C(=O)[C@H](CC(=O)NCCc1ccccc1OC)C2	none (no result: DNMT1 inh, Scp1 inh, GRK2 aptamer HTS, STEP block)
O=P1(O)CC2=C(CC=CC2)C1	none (no result: Scp1 inh, GRK2 aptamer HTS)
CSCCC(NS(=O)(=O)c1ccc(Cl)cc1)C(=O)OCc1cccc(Cl)c1 (stereo not drawn)	Scp1 inh 51.3 | Scp-1 conf inactive | MG interference inactive
COc1ccc2cc(C(=O)Nc3ccc(S(N)(=O)=O)cc3)sc(=O)c2c1OC	Scp1 inh 72.5 | Scp-1 conf 38.1 | MG interference inactive | Scp1 DSF inactive
COc1ccc2cc(C3CC=C(COC(C)=O)CN3S(=O)(=O)c3ccccc3[N+](=O)[O-])n(C(=O)OC(C)(C)C)c2c1 (stereo not drawn)	none (no result: DNMT1 inh, Scp1 inh, GRK2 aptamer HTS, STEP block)
COc1ccc(CNC(=O)C2CCCN(S(=O)(=O)N3CCC(C)CC3)C2)c(OC)c1 (stereo not drawn)	Scp1 inh 69.5 | Scp-1 conf inactive | MG interference inactive
Cc1cc2cc(C)c(NCCNC(=O)c3ccccc3F)nc2cc1C	none
Cc1ccc(C)c(C(=O)Nc2ccncc2)c1	Scp1 inh 78 | Scp-1 conf inactive | MG interference inactive
Cc1cc(Cl)ccc1OCCCC(=O)NN	none
O=C(N/N=C/c1ccc(-c2cccc([N+](=O)[O-])c2)o1)c1ccc([N+](=O)[O-])cc1	Scp1 inh 52 | Scp-1 conf inactive | MG interference inactive
N#CC1(NC(=O)COc2ccccc2[N+](=O)[O-])CCCCC1	Scp1 inh 52 | Scp-1 conf 73 | MG interference inactive | Scp1 DSF inactive
Cc1cccc(C)c1NC(=S)NCCCN1CCCC1=O	none | Scp-1 conf inactive | MG interference inactive
COC(=O)C1=C(C)N(Cc2ccccc2)C(=NCCc2ccccn2)N[C@H]1c1cccc(F)c1	Scp1 inh 59 | Scp-1 conf inactive | MG interference inactive
CCn1c(CSc2nnc(C)n2-c2ccccc2)nc2cc(S(=O)(=O)N(C)C)ccc21	none
Cn1c(=O)c(NC(=O)c2ccccc2)c2n(c1=S)CCCCC2	Scp1 inh 54.9 | Scp-1 conf 36.3 | MG interference inactive | Scp1 DSF inactive
C/C(N)=C(/C#N)C(=O)CSc1nnc(NC(C)C)s1	Scp1 inh 90.5 | Scp-1 conf 63.9 | MG interference inactive | Scp1 DSF inactive
CCOC(=O)C1=C[C@@H](C(C)(C)C)N(S(=O)(=O)c2ccc(C)cc2)[C@H]1c1ccc(Cl)c(Cl)c1	none (no result: Scp1 inh, GRK2 aptamer HTS)
CCOC(=O)CCn1nc(-c2ccc(Cl)cc2)cc1N	Scp1 inh 89 | Scp-1 conf inactive | MG interference inactive
CC(c1ccccc1)C1OCC(C[N+]2(C)CCCCC2)O1 (stereo not drawn)	Scp1 inh 93.3 | Scp-1 conf 83.0 | MG interference inactive | Scp1 DSF inactive
COc1ccc(CNC(=O)CC[C@H]2O[C@@H](n3ccc(=O)[nH]c3=O)[C@H](O)[C@@H]2O)cc1	none (no result: Scp1 inh, GRK2 aptamer HTS)
COc1ccc(N2CC(C(=O)N/N=C/c3ccccc3)CC2=O)cc1 (stereo not drawn)	none | Scp-1 conf inactive | MG interference inactive
CC(=O)c1sc(C(=O)O)c(-c2ccco2)c1-c1ccco1	Scp1 inh 59 | Scp-1 conf 32 | MG interference inactive | Scp1 DSF inactive
O=C(NCCCN1CCCC1=O)Nc1ccccc1F	none | Scp-1 conf inactive | MG interference inactive
CC(=O)O[C@@H](Cc1ccc(O)cc1)C(=O)CC(C)C	none (no result: DNMT1 inh, Scp1 inh, GRK2 aptamer HTS, STEP block)
Cc1ccc(NC(=O)c2nc[nH]c2C(=O)N2CCC(C)CC2)cc1	none
O=S(=O)(c1cccc2cnccc12)N1CCNCC1	Scp1 inh 60 | Scp-1 conf inactive | MG interference inactive
CN(/N=C/c1cccnc1)c1cnn(-c2ccc(F)c(Cl)c2)c(=O)c1Cl	Scp1 inh 75 | Scp-1 conf 39 | MG interference inactive | Scp1 DSF inactive
COc1ccccc1NC(=O)Cn1c(O)c(N=NC(=O)c2ccccc2O)c2ccccc21	Scp1 inh 94, LMPTP inh 60, STEP block 55 | Scp-1 conf 90 | MG interference inactive | Scp1 DSF inactive
COc1cc(-n2c(=O)c3ccccc3n(CC(=O)c3ccc(Br)cc3)c2=O)cc(OC)c1OC	none
O=C1NC(=O)/C(=C/c2cccc3ccccc23)S1	none
CC(C)(O)CCCC(C)(O)c1ccc(C(=O)O)cc1O (stereo not drawn)	Scp1 inh 61 | Scp-1 conf 52 | MG interference inactive | Scp1 DSF 6.1
COc1cc2c(cc1NC(=O)CSc1nc3ccccc3[nH]1)oc1ccccc12	Scp1 inh 72 | Scp-1 conf 42 | MG interference inactive | Scp1 DSF inactive
COc1ccc(C)cc1NC(=O)CCCN1C(=O)CN(C)C1=O	none | Scp-1 conf inactive | MG interference inactive
C=CCC[C@H](CCCCC)OC(=O)/C=C/[C@@H](O)[C@H](O)C[C@H](O)CC=C	none (no result: DNMT1 inh, Scp1 inh, GRK2 aptamer HTS, STEP block)
COc1ccc(CN(C)CCCn2ccc(N)nc2=O)cc1OC	none (no result: Scp1 inh, GRK2 aptamer HTS)
CC(=O)NC12CC3CC(C1)CC(C(=O)Nc1cccc(S(=O)(=O)N4CCCCCC4)c1)(C3)C2	none (no result: GRK2 aptamer HTS)
O=C(Nc1ccccc1O)c1ccc2c(c1)C(=O)N(Cc1ccco1)C2=O	Scp1 inh 68 | Scp-1 conf 59 | MG interference inactive | Scp1 DSF inactive
Cc1cccc(CN(CC(=O)N/N=C/c2ccco2)S(=O)(=O)c2ccc(Cl)cc2)c1	Scp1 inh 58.0 | Scp-1 conf 48.1 | MG interference inactive | Scp1 DSF inactive
Cc1cccc(NC(=S)NC(=O)CC2CC(C)(C)OC2=O)c1 (stereo not drawn)	none | Scp-1 conf inactive | MG interference inactive
CCn1c(SCC(=O)OC)nnc1-c1ccncc1	none
